High-throughput results as filed in PubChem.
Autophagy HCS: autophagy modulation, high-content screen; MEF GFP-LC3 puncta imaging; test concentration mostly 10 µM; calls only at 10 µM (by protocol); hit rate 0.98% among 190,000; AID 463193;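 active = percentage of spot-positive cells more than 3 SD above its plate mean, without a fluorescence outlier flag or 80% toxicity; inconclusive = no clear call, values can overlap the other calls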
SKKanGAS inh: inhibitors of SKKanGAS S. pyogenes growth in kanamycin (SK-promoter or general growth effect) | BacTiter-Glo, 6 h | inhibition, % at 7.5 µM | hit rate 1.3% among 300,000;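 active = mean replicate score, as percent of positive control median, at least 50; inconclusive = mean below 50 but one replicate at or above 50; inactive = mean and every replicate below 50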;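 note: strain carries kanamycin resistance gene driven by streptokinase promoter and grows in 40 µg/ml kanamycin; loss of luminescence reflects streptokinase promoter inhibition or plain growth inhibition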
WT yeast gro inh: growth inhibition of WT yeast, mitochondrial fusion screen; mitochondrial fusion phenotypic screen, WT strain; hit rate 2.1% among 190,000; inhibition, % at 10 µM; in the data active = inhibition above about 58%; tested in S. cerevisiae
Cl transport mod: modulators of human KCC2 chloride dependent transport; Q9H2X9; KCC2 cells, thallium flux FluoZin-2 fluorescence; hit rate 2.2% among 190,000; B-score of Tl+ flux slope (higher = more flux/activation; lower = inhibition) at 10 µM; AID 1456;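 active = thallium flux slope and its plate-corrected score both differing from the plate sample mean at a set confidence after two filtering rounds, in either direction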;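 note: slope of fluorescence scaled to starting intensity during 10 to 20 s after thallium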
Rad51 HR inh: Rad51 (human) homologous recombination inhibition; inhibition, % at 10 µM; Q06609; hRad51 DNA strand exchange, fluorescence dequenching; hit rate 0.085% among 200,000;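 active = inhibition above 40% at the single screening dose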
Target sequence (Q06609 whole entry, looked up): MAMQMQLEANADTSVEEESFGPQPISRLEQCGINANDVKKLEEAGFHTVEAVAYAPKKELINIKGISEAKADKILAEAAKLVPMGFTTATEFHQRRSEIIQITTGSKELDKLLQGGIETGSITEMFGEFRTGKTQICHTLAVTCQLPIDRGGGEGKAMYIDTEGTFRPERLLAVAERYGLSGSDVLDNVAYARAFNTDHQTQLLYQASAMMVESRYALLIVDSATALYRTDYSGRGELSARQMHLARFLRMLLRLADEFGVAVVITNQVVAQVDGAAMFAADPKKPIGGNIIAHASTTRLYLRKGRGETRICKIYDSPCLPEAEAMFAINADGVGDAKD
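Test system: preformed human Rad51 ssDNA filaments. Compound dosing: single dose, 10 µM final compound. Incubation: filaments 15 min 37 °C, then compound 30 min. Technique: FRET fluorescence dequenching, excitation 485 nm, emission 520 nm. Read-out basis: percent inhibition from fluorescence, normalised to plate control and blank means. Benchmarks: plate controls and plate blanks.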
Insulin prom up: MIN6 insulin promoter up-regulation; MIN6 insulin promoter-GFP reporter, high-content imaging; stronger effect = higher value; z-score at 5 µM; hit rate 0.3% among 190,000; AID 1625;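 active = z-score above 3 at 5 µM with at least 500 cells counted in the well; inconclusive = wells under 500 cells, flagged as cytotoxic or low count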
KCC2 secondary: KCC2 (human) modulation, secondary assay; shares compounds with Cl transport mod; HEK293-KCC2, thallium flux, FluoZin2 fluorescence; stronger effect = higher value; normalised thallium flux (F/F0 slope) at 10 µM; hit rate 15% among 3,700; AID 1713;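 active = thallium flux slope above the same plate's solvent-only control mean plus 3 SD; inconclusive = the two replicate wells disagree; inactive = no significant difference from solvent-only control wells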
KCC2 bumet counter: thallium flux persisting under bumetanide in KCC2 cells, counter-screen secondary assay; shares compounds with Cl transport mod; HEK293-KCC2 + bumetanide/ouabain, thallium flux FluoZin2; stronger effect = higher value; normalized thallium flux at 10 µM; hit rate 49% among 3,700; AID 1714;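 active = thallium entry rate above the same plate's blocked-transporter control wells by more than 3 SD; inconclusive = the two repeat wells disagree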;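 note: raw slope of fluorescence over initial fluorescence between 10 and 20 s after thallium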
KCC2 sec2: confirmation of human KCC2 transport modulators | hit rate 23% among 3,700 | HEK293-KCC2, thallium flux FluoZin2 fluorescence; actives lie on both sides; F/F0 rise rate, 10–20 s post-thallium | shares compounds with Cl transport mod | normalized thallium flux at 10 µM;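 active = thallium flux slope more than 3 SD above or below the plate's solvent-only control mean, mostly below; inconclusive = the two repeat wells disagreed; inactive = no significant shift from solvent-only controls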
HEK counter1: acts in parental HEK cells, KCC2 counter-screen. shares compounds with Cl transport mod. HEK293 parental cells, thallium flux FluoZin2, ouabain; baseline-ratio fluorescence slope, 10–20 s after thallium. thallium flux rate (normalised fluorescence) at 10 µM. hit rate 46% among 3,700. AID 1716;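 active = thallium flux rate significantly above the same plate's solvent-only control wells, beyond their mean plus 3 SD; inconclusive = the two replicate wells gave conflicting results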
KCC2 ouabain: modulates human KCC2 on retest with ouabain | shares compounds with Cl transport mod | HEK293-KCC2, thallium flux FluoZin2 fluorescence; bidirectional: low = inhibitor, high = activator | raw Tl+ flux slope (below DMSO = inhibition, above = activation) at 10 µM | hit rate 48% among 3,700 | AID 1717;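 active = thallium flux slope beyond 3 SD from same-plate DMSO control mean in most replicates, usually higher, sometimes lower; inconclusive = repeat tests gave conflicting results; inactive = no significant difference from controls in most replicates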;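 note: slope of initial-normalized fluorescence between seconds 10 and 20 after thallium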
HEK293 Tl flux2: acts in parental HEK cells, second KCC2 counter-screen; shares compounds with Cl transport mod; HEK293 parental, thallium flux FluoZin-2 fluorescence slope; thallium flux slope at 10 µM; hit rate 33% among 3,700;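 active = thallium flux slope above the same plate's solvent-control mean plus 3 SD in both duplicate wells; inconclusive = duplicate wells that disagreed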;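 note: run without ouabain in cells lacking the KCC2 cotransporter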
Large screens that a line does not name were inactive (follow-up assays come after a bar, where shown). Hits are enriched below; roughly 4.2% of the tested compounds scored in any of these assays.

CC(NC(=O)COc1ccc(Br)cc1)C1CCCO1 (centres undefined)	none (no result: Autophagy HCS, WT yeast gro inh, Cl transport mod, Rad51 HR inh, Insulin prom up)
COc1ccc(OCC(=O)NC(=S)N2CCCc3ccccc32)cc1	Cl transport mod 24.1 (no result: Rad51 HR inh) | KCC2 secondary 0.0211 | KCC2 bumet counter 0.0374 | KCC2 sec2 inactive | HEK counter1 0.0213 | KCC2 ouabain 0.0286 | HEK293 Tl flux2 0.0209
COc1ccccc1CCC(=O)NCCCn1ccc2ccccc21	none (no result: Autophagy HCS, WT yeast gro inh, Cl transport mod, Rad51 HR inh, Insulin prom up)
COc1ccc(N2C(=O)c3ccccc3NC2c2ccc(OC)c(CSc3ccccn3)c2)cc1 (centres undefined)	none (no result: Cl transport mod)
O=C(NNC(=O)c1oc2ccccc2c1-n1cccc1)c1ccco1	none (no result: Cl transport mod, Rad51 HR inh) | KCC2 secondary inactive | KCC2 bumet counter 0.0238 | KCC2 sec2 0.0398 | HEK counter1 0.0188 | KCC2 ouabain 0.0299 | HEK293 Tl flux2 0.0188
O=C(NC(=S)Nc1ccc(Br)cn1)c1cccs1	Cl transport mod 7.67 | KCC2 secondary inactive | KCC2 bumet counter 0.0239 | KCC2 sec2 inactive | HEK counter1 0.0169 | KCC2 ouabain 0.033 | HEK293 Tl flux2 0.0176
O=C(O)C/C(=C\c1cccc(NC(=O)c2ccccc2Cl)c1)c1nc2ccccc2s1	Cl transport mod -4.1 (no result: Autophagy HCS, WT yeast gro inh) | KCC2 secondary inactive | KCC2 bumet counter inactive | KCC2 sec2 0.022 | HEK counter1 inconclusive | KCC2 ouabain 0.01 | HEK293 Tl flux2 inactive
O=C(NCCO)c1cc(-c2cc(C(=O)NCCO)c3ccccc3n2)nc2ccccc12	none (no result: Autophagy HCS, WT yeast gro inh, Cl transport mod, Rad51 HR inh, Insulin prom up)
Cc1cc(N/N=C/c2ccc(Cl)cc2)nc(NCc2ccccc2)n1	none
Cc1ccn2c(Nc3ccc4c(c3)OCO4)c(-c3ccc(O)cc3)nc2c1	none (no result: Autophagy HCS, WT yeast gro inh)
Cc1nn(-c2ccccc2)c(Cl)c1/C=C1\SC(=S)NC1=O	Cl transport mod 35 | KCC2 secondary 0.037 | KCC2 bumet counter 0.16 | KCC2 sec2 inactive | HEK counter1 0.063 | KCC2 ouabain 0.067 | HEK293 Tl flux2 0.027
COC(=O)c1cc2c(ccn2-c2ccc(F)cc2)n1CC(=O)N1CCN(C(=O)c2ccco2)CC1	Cl transport mod -6.69 (no result: SKKanGAS inh) | KCC2 secondary inconclusive | KCC2 bumet counter inconclusive | KCC2 sec2 0.0279 | HEK counter1 0.00953 | KCC2 ouabain inconclusive | HEK293 Tl flux2 inactive
CCOc1ccc(S(=O)(=O)NCCSCc2ccco2)cc1	none (no result: Cl transport mod) | KCC2 secondary inactive | KCC2 bumet counter inactive | KCC2 sec2 inactive | HEK counter1 inactive | KCC2 ouabain inactive | HEK293 Tl flux2 inactive
COc1ccc(OCC(=O)NC(=S)Nc2ccc3c4c(cccc24)CC3)cc1	Cl transport mod 29.2 (no result: Rad51 HR inh) | KCC2 secondary inactive | KCC2 bumet counter 0.0785 | KCC2 sec2 inactive | HEK counter1 0.0306 | KCC2 ouabain 0.0363 | HEK293 Tl flux2 0.014
Oc1c(N=NC(=S)Nc2ccccc2F)c2ccccc2n1Cc1ccc(F)cc1	SKKanGAS inh 66, Cl transport mod 8.3 | KCC2 secondary inactive | KCC2 bumet counter 0.03 | KCC2 sec2 inactive | HEK counter1 0.013 | KCC2 ouabain inactive | HEK293 Tl flux2 0.014
CCC1=NN2C(=N)/C(=C\c3cccn3-c3ccc(C)cc3C)C(=O)N=C2S1	WT yeast gro inh 84, Cl transport mod 8.6 | KCC2 secondary inactive | KCC2 bumet counter 0.055 | KCC2 sec2 inactive | HEK counter1 0.02 | KCC2 ouabain 0.04 | HEK293 Tl flux2 inconclusive
Cc1sc2c(c1C)c(=O)n(-c1ccc(F)cc1)c(=O)n2CC(=O)NCc1ccco1	none (no result: SKKanGAS inh, Cl transport mod, Insulin prom up)
N#Cc1c(NC(=S)NC(=O)c2ccccc2)sc2c1CCCC2	none
O=C(Cn1nc(-c2ccc(Cl)cc2)ccc1=O)N1CCN(c2ccccc2)CC1	none (no result: Cl transport mod, Rad51 HR inh) | KCC2 secondary inactive | KCC2 bumet counter inactive | KCC2 sec2 inactive | HEK counter1 inactive | KCC2 ouabain inconclusive | HEK293 Tl flux2 inactive
Cc1cccc(Cn2c(O)c(N=NC(=S)Nc3ccccc3F)c3ccccc32)c1	Cl transport mod 6.8 (no result: Rad51 HR inh) | KCC2 secondary inactive | KCC2 bumet counter 0.031 | KCC2 sec2 inactive | HEK counter1 inconclusive | KCC2 ouabain inconclusive | HEK293 Tl flux2 inactive
COc1ccc(-c2csc(NC(=O)Cc3cccc4ccccc34)c2C(=O)O)cc1	Cl transport mod -4.14 | KCC2 secondary inactive | KCC2 bumet counter inactive | KCC2 sec2 inactive | HEK counter1 inactive | KCC2 ouabain inactive | HEK293 Tl flux2 inactive
COc1cccc(CNC(=O)CCCc2nnc3n(C)c(=O)c4sccc4n23)c1	none (no result: Autophagy HCS, WT yeast gro inh, Cl transport mod, Rad51 HR inh, Insulin prom up)
C/C(=N\NC(=S)Nc1c(C)cccc1C)c1cc2ccccc2o1	Cl transport mod 8.6 (no result: Rad51 HR inh) | KCC2 secondary inactive | KCC2 bumet counter 0.012 | KCC2 sec2 inactive | HEK counter1 0.017 | KCC2 ouabain inconclusive | HEK293 Tl flux2 0.013
CSCCCN1CCCC(CO)(Cc2ccccc2F)C1 (centres undefined)	none (no result: Autophagy HCS, WT yeast gro inh, Cl transport mod, Rad51 HR inh, Insulin prom up)
COCc1nnc(NC(=O)c2ccc(S(=O)(=O)N3CCCc4ccccc43)cc2)o1	none
